Assays:
[1] = biological target: T1, C-C chemokine receptor type 2 (Homo sapiens, UniProt P41597); experiment: Antagonist activity against human CCR2B expressed in Chem-1 cells assessed as inhibition of human CCL2-induced intracellular calcium flux incubated for 10 mins by Fluo-4 AM dye based intracellular calcium flux assay; format: functional, cell-based
Target sequence in this assay (P41597 whole entry): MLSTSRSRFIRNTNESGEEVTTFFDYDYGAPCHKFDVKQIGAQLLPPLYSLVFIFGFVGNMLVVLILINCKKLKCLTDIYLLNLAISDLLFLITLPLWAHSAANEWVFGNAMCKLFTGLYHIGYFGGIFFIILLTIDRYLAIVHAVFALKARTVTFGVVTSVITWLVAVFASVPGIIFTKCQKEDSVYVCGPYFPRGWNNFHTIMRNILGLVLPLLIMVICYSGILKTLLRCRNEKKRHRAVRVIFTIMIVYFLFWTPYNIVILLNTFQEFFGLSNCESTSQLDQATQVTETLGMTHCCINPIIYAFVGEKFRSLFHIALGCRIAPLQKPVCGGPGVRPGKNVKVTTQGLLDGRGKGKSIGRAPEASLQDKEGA

[2] = biological target: T1, C-C chemokine receptor type 2; experiment: Displacement of [125I]-CCL2 from human CCR2 expressed in U2OS cells at 1 uM incubated for 150 mins by scintillation spectrometry; format: cell-based
How it was run: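 Membranes (15 µg protein) from U2OS cells stably expressing human CCR2 were incubated with 0.1 nM 125I-CCL2 for 150 min at 37 C. Buffer was 50 mM Tris-HCl pH 7.4 with 5 mM MgCl2 and 0.1% CHAPS. Test compound was 1 µM and nonspecific binding was defined with 10 µM INCB3344. Bound ligand was separated by filtration on PEI-coated GF/B filters and counted by scintillation. Result given as % displacement.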
Target sequence in this assay (P41597 whole entry, looked up): as the sequence (P41597 whole entry) above

[3] = biological target: C-C chemokine receptor type 2 (Mus musculus, UniProt P51683); experiment: Antagonist activity against mouse CCR2B expressed in human U2OS cells co-expressing beta-arrestin assessed as inhibition of mouse CCL2-induced beta-arrestin recruitment pre-incubated for 10 mins before mouse CCL2 stimulation for 90 mins by luminescence based assay; format: cell-based
Sequence of C-C chemokine receptor type 2 (Mus musculus, UniProt P51683) (P51683 whole entry): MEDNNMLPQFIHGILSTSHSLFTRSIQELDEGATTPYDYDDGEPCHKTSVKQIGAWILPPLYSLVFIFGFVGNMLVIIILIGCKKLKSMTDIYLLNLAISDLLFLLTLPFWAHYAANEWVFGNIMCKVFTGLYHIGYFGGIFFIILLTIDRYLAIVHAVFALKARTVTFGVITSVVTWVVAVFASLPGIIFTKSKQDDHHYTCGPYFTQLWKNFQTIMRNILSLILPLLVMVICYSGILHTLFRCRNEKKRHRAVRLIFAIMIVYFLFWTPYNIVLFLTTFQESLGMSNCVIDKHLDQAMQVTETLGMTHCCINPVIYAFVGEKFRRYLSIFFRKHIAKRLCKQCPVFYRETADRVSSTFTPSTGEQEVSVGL

[4] = biological target: T1, C-C chemokine receptor type 2; experiment: Displacement of [125I]-CCL2 from human CCR2 expressed in U2OS cells incubated for 150 mins by scintillation spectrometry; format: cell-based
Target sequence in this assay (P41597 whole entry): as the sequence (P41597 whole entry) above

| IC50 [1] [µM] | inhibition [2] [%] | IC50 [3] [µM] | Ki [4] [µM] | SMILES |
| --- | --- | --- | --- | --- |
| 0.089 | 25 | 11.2 | – | O=C(NCc1cc(C(F)(F)F)cc(C(F)(F)F)c1)C(CCN1CCC2(CC1)OCCc1ccccc12)c1ccc(F)cc1 (stereo not given) |
| 0.684 | 10 | 24 | – | O=C(CCCN1CCC2(CC1)OCCc1ccccc12)NCc1cc(C(F)(F)F)cc(C(F)(F)F)c1 |
| 12 | -10 | > 30 | – | CC1Cc2ccccc2C2(CCN(CCCC(=O)NCc3cc(F)cc(C(F)(F)F)c3)CC2)O1 (stereo not given) |
| 0.163 | – | 4.16 | – | COc1ccc2c(c1)CCOC21CCN(CCC(C(=O)NCc2cc(C(F)(F)F)cc(C(F)(F)F)c2)c2ccc(F)cc2)CC1 (stereo not given) |
| 0.173 | 7 | 3.63 | – | O=C(NCc1cc(F)cc(C(F)(F)F)c1)C(CCN1CCC2(CC1)OCCc1ccccc12)c1ccc(F)cc1 (stereo not given) |
| 6.1 | – | > 30 | – | O=C(NCc1cc(F)cc(C(F)(F)F)c1)C(CCN1CCC2(CC1)OCCc1cc(O)ccc12)c1ccc(F)cc1 (stereo not given) |
| 1.24 | 1 | 18 | – | COc1ccc2c(c1)CCOC21CCN(CCCC(=O)NCc2cc(C(F)(F)F)cc(C(F)(F)F)c2)CC1 |
| 0.017 | – | 3.3 | – | O=C(NCc1cc(C(F)(F)F)cc(C(F)(F)F)c1)C(CCN1CCC2(CC1)OCCc1ccccc12)C1CC1 (stereo not given) |
| 7.54 | – | 7.9 | – | CC1Cc2ccccc2C2(CCN(CCCC(=O)NCc3cc(C(F)(F)F)cc(C(F)(F)F)c3)CC2)O1 (stereo not given) |
| 0.18 | 4 | > 30 | – | O=C(CCCN1CCC2(CC1)OCCc1ccccc12)NCc1cc(F)cc(C(F)(F)F)c1 |
| 0.353 | -7 | 4.63 | – | COc1ccc2c(c1)CCOC21CCN(CCC(C(=O)NCc2cc(F)cc(C(F)(F)F)c2)c2ccc(F)cc2)CC1 (stereo not given) |
| – | – | 23 | 0.002 | Cc1ccc(-c2ccc3c(c2)C=C(C(=O)Nc2ccc(C[N+](C)(C)C4CCOCC4)cc2)CCC3)cc1 |
| 0.318 | -1 | > 30 | – | COc1ccc2c(c1)CCOC21CCN(CCCC(=O)NCc2cc(F)cc(C(F)(F)F)c2)CC1 |
| 0.462 | 0 | 3.67 | – | CC1Cc2ccccc2C2(CCN(CCC(C(=O)NCc3cc(C(F)(F)F)cc(C(F)(F)F)c3)c3ccc(F)cc3)CC2)O1 (stereo not given) |
| 1.6 | 9 | 8.01 | – | CC1Cc2ccccc2C2(CCN(CCC(C(=O)NCc3cc(F)cc(C(F)(F)F)c3)c3ccc(F)cc3)CC2)O1 (stereo not given) |
